One data set addresses T1, Cytochrome P450 1A2 (Homo sapiens, UniProt P05177).
T1 sequence (P05177 whole entry): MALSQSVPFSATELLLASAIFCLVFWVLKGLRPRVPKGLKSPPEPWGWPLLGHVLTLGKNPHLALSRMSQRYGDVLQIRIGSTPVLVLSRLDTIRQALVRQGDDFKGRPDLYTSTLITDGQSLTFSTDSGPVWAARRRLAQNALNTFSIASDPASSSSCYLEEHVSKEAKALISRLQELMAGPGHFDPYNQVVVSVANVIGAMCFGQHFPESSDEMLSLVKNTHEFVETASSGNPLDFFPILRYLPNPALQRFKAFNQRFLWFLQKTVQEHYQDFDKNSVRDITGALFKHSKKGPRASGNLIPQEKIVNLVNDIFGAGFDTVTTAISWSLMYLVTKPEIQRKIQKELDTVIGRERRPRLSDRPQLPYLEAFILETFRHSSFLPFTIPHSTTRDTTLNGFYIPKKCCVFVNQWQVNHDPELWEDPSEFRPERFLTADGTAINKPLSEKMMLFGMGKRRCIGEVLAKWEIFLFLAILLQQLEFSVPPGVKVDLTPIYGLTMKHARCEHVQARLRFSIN
Description: Drug level in human recombinant CYP1A2 expressed in insect cells coexpressing NADPH-P450 reductase measured per pmol of enzyme treated with 50 uM cinobufagin at 37 degC after 30 mins by UFLC-DAD-ESI-MS analysis. As to conditions: 0.5 h.

Data set [1] has as its system Liver microsome. Description: Retention time in Sprague-Dawley rat liver microsomes treated with 100 uM cinobufagin at 37 degC after 30 mins by UFLC-DAD-ESI-MS analysis. The class given is ADME. As to conditions: 0.5 h. The essentials: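 Male Sprague-Dawley rat microsomes (0.3 mg/ml) were incubated with CB (100 µM) at 37°C for 30 min, with and without NADPH-generating system. Separation was on an ODS column at 40°C using an acetonitrile/0.5% formic acid water gradient at 0.4 ml/min, with DAD detection at 294 nm plus ESI-MS.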

Data set [2] is described as follows: Drug level in Swiss-Hauschka (ICR) mouse liver microsomes treated with 100 uM cinobufagin at 37 degC after 30 mins by UFLC-ESI-MS analysis in presence of NADPH-generating system. As to conditions: 0.5 h. The class given is ADME. In a few lines:
(§1)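 Liver microsomes (0.3 mg protein/ml) incubated with 100 µM substrate at 37°C for 30 min, in 100 mM potassium phosphate pH 7.4 with NADPH-generating system (1 mM NADP+, 10 mM glucose 6-phosphate, 1 unit/ml G6PDH, 4 mM MgCl2). Acetonitrile ≤1% final. Stopped with ice-cold acetonitrile and centrifuged. Metabolites identified by UFLC-ESI-MS and quantified by UFLC-DAD at 294 nm against authentic standard curves.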

Another data set concerns the target T2, Cytochrome P450 2A6 (Homo sapiens, UniProt P11509).
T2 sequence (P11509 whole entry): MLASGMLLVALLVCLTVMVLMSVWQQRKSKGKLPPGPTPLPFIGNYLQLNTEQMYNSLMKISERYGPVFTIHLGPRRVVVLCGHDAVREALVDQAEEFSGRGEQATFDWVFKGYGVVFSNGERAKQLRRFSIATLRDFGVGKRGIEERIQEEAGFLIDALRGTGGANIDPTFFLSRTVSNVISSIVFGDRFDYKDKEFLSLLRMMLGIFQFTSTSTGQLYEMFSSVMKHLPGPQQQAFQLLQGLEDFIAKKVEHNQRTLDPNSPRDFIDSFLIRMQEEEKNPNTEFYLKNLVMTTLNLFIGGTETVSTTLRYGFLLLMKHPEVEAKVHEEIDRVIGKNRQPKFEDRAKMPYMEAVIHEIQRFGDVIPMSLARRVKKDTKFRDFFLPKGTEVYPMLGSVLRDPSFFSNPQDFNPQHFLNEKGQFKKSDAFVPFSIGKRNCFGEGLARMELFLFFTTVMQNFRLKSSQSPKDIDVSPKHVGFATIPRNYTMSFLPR
Description: Drug level in human recombinant CYP2A6 expressed in insect cells coexpressing NADPH-P450 reductase measured per pmol of enzyme treated with 50 uM cinobufagin at 37 degC after 30 mins by UFLC-DAD-ESI-MS analysis. As to conditions: 0.5 h.

A short description of data set [3]: Ratio of Vmax/Km in cynomolgus monkey liver microsomes assessed as 5beta-hydroxylcinobufaginn formation at 100 uM […] by UFLC-ESI-MS analysis. The class given is ADME, Macaca fascicularis. As to conditions: 0.5 h. On the technique in general: Liver microsomes are a subcellular fraction often used to study metabolism.
Data set [4] in a line: Drug metabolism in cynomolgus monkey liver microsomes assessed as 1alpha-hydroxylcinobufagin formation at 100 uM at 37 degC after 30 mins by UFLC-ESI-MS analysis in presence of 10 uM sulfaphenazole CYP2C9 inhibitor. The format is ADME, Macaca fascicularis. As to conditions: 0.5 h. The essentials: (§2)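 Chemical inhibition: selective P450 inhibitors (furafylline, sulfaphenazole, ketoconazole) added to liver microsome incubations in 100 mM potassium phosphate pH 7.4 with NADPH-generating system at 37°C. Hydroxylated metabolite formation quantified by UFLC at 294 nm against standards. Mean ± S.D. of three experiments in duplicate.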

Data set [5] in a line: Drug metabolism in Colony-bred Chinese Bama minipig liver microsomes assessed as 1alpha-hydroxylcinobufagin formation at 100 uM at 37 degC after 30 mins by UFLC-ESI-MS analysis in presence of 1 uM ketoconazole CYP3A4 inhibitor. The class given is ADME, Sus scrofa. As to conditions: pig, 0.5 h. The essentials: as §2
In data set [6] the test system is Liver microsome. Description: Drug metabolism in beagle dog liver microsomes assessed as 1alpha-hydroxylcinobufagin formation at 100 uM at 37 degC after 30 mins by UFLC-ESI-MS analysis in presence of 10 uM furafylline CYP1A2 inhibitor. As to conditions: 0.5 h. The format is ADME, Canis lupus familiaris. In a few lines:
as §2

Data set [7] is described as follows: Drug metabolism in Swiss-Hauschka (ICR) mouse liver microsomes assessed as 1alpha-hydroxylcinobufagin formation at 100 uM at 37 degC after 30 mins by UFLC-ESI-MS analysis in presence of 10 uM furafylline CYP1A2 inhibitor. The class given is ADME. As to conditions: 0.5 h. In a few lines:
as §2

Data set [8] can be described thus: Ratio of Vmax/Km in Colony-bred Chinese Bama minipig liver microsomes assessed as 5beta-hydroxylcinobufaginn formation at 100 uM […] by UFLC-ESI-MS analysis. The format is ADME, Sus scrofa. As to conditions: pig, 0.5 h.
Data set [9] can be described thus: Drug metabolism in Colony-bred Chinese Bama minipig liver microsomes assessed as 1alpha-hydroxylcinobufagin formation at 100 uM at 37 degC after 30 mins by UFLC-ESI-MS analysis. The format is ADME, Sus scrofa. As to conditions: pig, 0.5 h, read-out: Km(app). The essentials: as §1
Data set [10] is described as follows: Ratio of Vmax/Km in Colony-bred Chinese Bama minipig liver microsomes assessed as 1alpha-hydroxylcinobufagin formation at 100 uM […] by UFLC-ESI-MS analysis. The format is ADME, Sus scrofa. As to conditions: pig, 0.5 h.
Data set [11] has as its system Liver microsome. Description: Drug metabolism in human liver microsomes assessed as 1alpha-hydroxylcinobufagin formation at 100 uM at 37 degC after 30 mins […] in presence of 10 uM furafylline CYP1A2 inhibitor. As to conditions: 0.5 h. The class given is ADME.
Data set [12] relates to Liver microsome. Description: Drug metabolism in human liver microsomes assessed as 5beta-hydroxylcinobufaginn formation per mg of protein at 100 uM […] by UFLC-ESI-MS analysis. The class given is ADME. As to conditions: 0.5 h.
Data set [13] can be described thus: Drug metabolism in Colony-bred Chinese Bama minipig liver microsomes assessed as 5beta-hydroxylcinobufaginn formation at 100 uM at 37 degC after 30 mins by UFLC-ESI-MS analysis. The format is ADME, Sus scrofa. As to conditions: pig, 0.5 h, read-out: Km(app). In a few lines: as §1
The test system of data set [14] is Liver microsome. Description: Drug metabolism in beagle dog liver microsomes assessed as 5beta-hydroxylcinobufaginn formation at 100 uM at 37 degC after 30 mins by UFLC-ESI-MS analysis. The format is ADME, Canis lupus familiaris. As to conditions: 0.5 h, read-out: Km(app). The essentials:
as §1

Here are results for three compounds from ChEMBL document CHEMBL3526081 (Drug Metab Dispos, 2011).

What is called Km is the concentration of substrate that gives half-maximal velocity. The Vmax is the top rate of the reaction or transport when substrate is in excess.

For the compound `CC(=O)O[C@H]1[C@H]2O[C@]23[C@@H]2CC[C@@H]4C[C@@H](O)C[C@H](O)[C@]4(C)[C@H]2CC[C@]3(C)[C@H]1c1ccc(=O)oc1`, the Drug metabolism on Cytochrome P450 1A2 is under 0.01 pmol/min; in data set [2] it was “metabolite_detected”; on Cytochrome P450 2A6 it was under 0.01 pmol/min. In the data set on Liver microsome [1], this compound showed a Retention_time of 7.35 min.
For `CC(=O)O[C@H]1[C@H]2O[C@]23[C@@H]2CC[C@@H]4C[C@@H](O)CC[C@]4(C)[C@H]2CC[C@]3(C)[C@H]1c1ccc(=O)oc1` [CINOBUFAGIN], the Vmax/Km in data set [3] is 216.5 µL/min/mg; in data set [8], 54.6 µL/min/mg; in data set [10], 14.5 µL/min/mg. Also, the Drug metabolism entry is on record as “metabolite_detected” in data set [4]; “metabolite_not_detected” in data set [5]; “metabolite_detected” with Liver microsome [6]; “metabolite_detected” in [7]; “metabolite_detected” in the data set with Liver microsome [11]. Further, the figures for the Km (in data set [9]; in [13]; in the data set with Liver microsome [14]) were 17.2 µM, 11.9 µM and 3.4 µM, respectively. The maximum rate (Vmax) in the data set on Liver microsome [12] worked out at 1.17 nmol/min/mg.
For the compound `CC(=O)O[C@H]1[C@H]2O[C@]23[C@@H]2CC[C@]4(O)C[C@@H](O)CC[C@]4(C)[C@H]2CC[C@]3(C)[C@H]1c1ccc(=O)oc1` [CINOBUFOTALIN], the Drug metabolism at Cytochrome P450 1A2 is recorded as under 0.01 pmol/min; in [2] it was “metabolite_detected”; at Cytochrome P450 2A6, under 0.01 pmol/min. This compound also displayed a Retention_time in the data set with Liver microsome [1] of 7.6 min.
